We go through 24 compounds from ChEMBL document CHEMBL1152534, “Synthesis of oxalamide and triazine derivatives as a novel class of hybrid 4-aminoquinoline with potent antiplasmodial activity” (Bioorg Med Chem, 2009).

Usually IC50 stands for the concentration at which inhibition is half-maximal. The term inhibition in vivo denotes the change of the read-out against control, counted positive when it falls.

One experiment deals with Plasmodium falciparum. Kind of experiment: Antimalarial activity against chloroquine-sensitive Plasmodium falciparum 3D7 […] after 72 hrs by twofold serial dilution method. The experiment is classed as functional, organism-based. In short, it runs like this:
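P. falciparum 3D7 erythrocyte culture, 2.5% cell suspension at 0.5% parasitaemia. Compounds were twofold serially diluted from 500 ng/mL (seven concentrations) in duplicate wells and incubated 72 h. Lysis buffer with SYBR Green I (Tris pH 7.5, EDTA, saponin, Triton X-100) was added, followed by 1 h at room temperature and a fluorescence read. IC50 from non-linear regression dose–response curves.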

For experiment [1], the system named is Plasmodium yoelii. Kind of experiment: Antiplasmodial activity against Plasmodium yoelii infected in Swiss mice (Mus musculus) erythrocytes assessed as inhibition of beta-hematin formation after 16 hrs by fluorescence assay. The note with it: Plasmodium yoelii, 16 h; in the assay text read “absorbance measurement at 400 nm” for “fluorescence assay”. The experiment is classed as functional, organism-based. In short, it runs like this:
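Plasma came from P. yoelii-infected mouse blood at about 50% parasitemia, collected in citrate and centrifuged. The mix held 100 mM sodium acetate pH 5.1, 50 µL plasma and 100 µM hemin substrate in 1.0 mL, run in triplicate at 37 °C for 16 h with shaking. The pellet was dissolved in Tris-HCl pH 7.4 with 2.5% SDS. Absorbance at 400 nm; IC50 by non-linear regression.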

Experiment [2] relates to Plasmodium yoelii. Kind of experiment: Antimalarial activity against chloroquine-resistant Plasmodium yoelii N67 infected in Swiss mice (Mus musculus) assessed as inhibition of parasitaemia at 50 mg/kg, intraperitoneally administered daily for 4 days measured on day 4 post-infection. The class given is functional. The conditions noted are these: N67, ip, 96 h, route intraperitoneal. In short, it runs like this: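 Swiss mice were inoculated with 1 × 10⁶ P. yoelii N-67 parasitized RBC on day 0. Groups of five received compound as an aqueous suspension with a few drops of Tween 80, at 50 mg/kg/day intraperitoneally once daily from day 0 to 3. Parasitaemia was read from thin smears on day 4, with group-mean percent suppression against untreated controls.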

Experiment [3] in a line: Selectivity index, ratio of CC50 for african green monkey (Cercopithecus aethiops) Vero cells to IC50 for chloroquine-sensitive Plasmodium falciparum 3D7. The experiment is classed as functional. In short, it runs like this: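 SI is Vero CC50 divided by the antiplasmodial IC50. For CC50, Vero (C-1008) cells at 1 × 10⁴ cells/well were exposed to varying compound concentrations for 72 h with an MTT read-out. CC50 is the concentration killing 50% of cells.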

Setting [4] is: Plasmodium falciparum, 3D7, Vero, 72 h, read-out: IC50.

Converted amounts (≈) assume the structure as drawn. A value given as a limit tells only on which side of the number the result lay.

As to `CCCCNC(=O)C(=O)N1CCN(CCNc2ccnc3cc(Cl)ccc23)CC1`, in the experiment with Plasmodium falciparum (vero), the IC50 result is reported as “Not Active”.

`O=C(NCCCN1CCOCC1)C(=O)NCCNc1ccnc2cc(Cl)ccc12`: the values for the IC50 in the experiment on Plasmodium yoelii [1] and in the experiment on Plasmodium falciparum (setting [4]) were 7.18 µg/mL (≈ 17.1 µM) and 0.0313 µg/mL (≈ 0.0746 µM), respectively. Moreover, the inhibition in vivo at 50 mg/kg in the experiment on Plasmodium yoelii [2] was found to be 43.6%. The “Ratio CC50/IC50” value in experiment [3] turned out to be 1567.05.

In the case of `CCN(CC)CCNc1nc(NCCCNc2ccnc3cc(Cl)ccc23)nc(N2CCOCC2)n1`, the IC50 was 10.6 µg/mL (≈ 20.7 µM) with Plasmodium yoelii [1] and 0.0403 µg/mL (≈ 0.0783 µM) with Plasmodium falciparum (setting [4]). Also, the “Ratio CC50/IC50” value in experiment [3] turned out to be 1068.32.

Regarding `CC(C)(C)NC(=O)C(=O)N1CCN(c2ccnc3cc(Cl)ccc23)CC1`, the IC50 result in the experiment on Plasmodium falciparum (vero) was “Not Active”.

On to `O=C(NCCN1CCOCC1)C(=O)N1CCN(c2ccnc3cc(Cl)ccc23)CC1`, for which the IC50 entry in the experiment with Plasmodium falciparum (vero) is given as “Not Active”.

With `CCCCNC(=O)C(=O)NCCCNc1ccnc2cc(Cl)ccc12`, the IC50 stood at 15.7 µg/mL (≈ 43.2 µM) in the experiment with Plasmodium yoelii [1] and 0.233 µg/mL (≈ 0.643 µM) in the experiment with Plasmodium falciparum (setting [4]). For the same compound, the “Ratio CC50/IC50” value in experiment [3] is 38.13.

As for `CN(C)CCNC(=O)C(=O)NCCCNc1ccnc2cc(Cl)ccc12`, the IC50 in the experiment on Plasmodium yoelii [1] turned out to be 7.98 µg/mL (≈ 21.1 µM); with Plasmodium falciparum (setting [4]) it was 0.0264 µg/mL (≈ 0.0699 µM). Moreover, the inhibition in vivo at 50 mg/kg in the experiment on Plasmodium yoelii [2] came out at 70.5%. In addition, the “Ratio CC50/IC50” value in experiment [3] turned out to be 2527.65.

As to `Cn1cc(C(=O)C(=O)N2CCN(CCNc3ccnc4cc(Cl)ccc34)CC2)c2ccccc21`, in the experiment on Plasmodium falciparum (vero), the IC50 result is on record as “Not Active”.

For the compound `Clc1ccc2c(NCCNc3nc(NCCCN4CCOCC4)nc(N4CCCCC4)n3)ccnc2c1`, the results for the IC50 in the experiment on Plasmodium yoelii [1] and with Plasmodium falciparum (setting [4]) were 7.79 µg/mL (≈ 14.8 µM) and 0.0656 µg/mL (≈ 0.125 µM), respectively. For the same compound, the “Ratio CC50/IC50” value in experiment [3] was determined as 65.21.

On to `CN(C)CCNc1nc(NCCCNc2ccnc3cc(Cl)ccc23)nc(N2CCCCC2)n1`, for which the IC50 turned out to be 8.19 µg/mL (≈ 16.9 µM) in the experiment with Plasmodium yoelii [1] and 0.0156 µg/mL (≈ 0.0323 µM) in the experiment with Plasmodium falciparum (setting [4]). Also, in experiment [3], the “Ratio CC50/IC50” value was found to be 330.11.

Consider `CN(C)CCNc1nc(NCCNc2ccnc3cc(Cl)ccc23)nc(N2CCOCC2)n1`, for which the IC50 came out at 8.1 µg/mL (≈ 17.2 µM) in the experiment with Plasmodium yoelii [1] and 0.0394 µg/mL (≈ 0.0835 µM) in the experiment with Plasmodium falciparum (setting [4]). Moreover, the “Ratio CC50/IC50” value in experiment [3] was determined as 1291.71.

As to `CC(C)(C)NC(=O)C(=O)N1CCN(CCNc2ccnc3cc(Cl)ccc23)CC1`, the IC50 entry in the experiment on Plasmodium falciparum (vero) was “Not Active”.

For the compound `CN1CCN(c2nc(NCCCNc3ccnc4cc(Cl)ccc34)nc(N3CCCCC3)n2)CC1`, the values for the IC50 in the experiment on Plasmodium yoelii [1] and in the experiment with Plasmodium falciparum (setting [4]) were 7.45 µg/mL (≈ 15 µM) and 0.00913 µg/mL (≈ 0.0184 µM), respectively. Further, the “Ratio CC50/IC50” value in experiment [3] amounted to 530.2.

For `CCN(CC)CCNC(=O)C(=O)NCCNc1ccnc2cc(Cl)ccc12`, the values for the IC50 in the experiment on Plasmodium yoelii [1] and with Plasmodium falciparum (setting [4]) were 7.01 µg/mL (≈ 17.9 µM) and 0.0503 µg/mL (≈ 0.128 µM), respectively. For the same compound, in experiment [3], the “Ratio CC50/IC50” value was 605.61.

For the compound `O=C(NCCCN1CCOCC1)C(=O)N1CCN(c2ccnc3cc(Cl)ccc23)CC1`, the IC50 result in the experiment with Plasmodium falciparum (vero) was “Not Active”.

For the compound `CCN(CC)CCNc1nc(NCCNc2ccnc3cc(Cl)ccc23)nc(N2CCOCC2)n1`, the figures for the IC50 with Plasmodium yoelii [1] and in the experiment on Plasmodium falciparum (setting [4]) were 9.42 µg/mL (≈ 18.8 µM) and 0.0297 µg/mL (≈ 0.0595 µM), respectively. The “Ratio CC50/IC50” value in experiment [3] is reported as 1663.75.

Regarding `CN(C)CCNC(=O)C(=O)NCCNc1ccnc2cc(Cl)ccc12`, the IC50 with Plasmodium yoelii [1] worked out at 11.1 µg/mL (≈ 30.5 µM); in the experiment with Plasmodium falciparum (setting [4]) it was 0.0316 µg/mL (≈ 0.0868 µM). For the same compound, in experiment [3], the “Ratio CC50/IC50” value was 383.03.

Turning to `Cc1ccc(S(=O)(=O)n2cc(C(=O)C(=O)N3CCN(CCNc4ccnc5cc(Cl)ccc45)CC3)c3ccccc32)cc1`, the IC50 result in the experiment with Plasmodium falciparum (vero) is recorded as “Not Active”.

Turning to `CN1CCN(c2nc(NCCCNc3ccnc4cc(Cl)ccc34)nc(N3CCOCC3)n2)CC1`, the IC50 with Plasmodium yoelii [1] is 8.55 µg/mL (≈ 17.2 µM); in the experiment with Plasmodium falciparum (setting [4]) it was 0.0401 µg/mL (≈ 0.0805 µM). Besides, the “Ratio CC50/IC50” value in experiment [3] is recorded as 704.25.

As for `CN(C)CCNc1nc(NCCNc2ccnc3cc(Cl)ccc23)nc(N2CCCCC2)n1`, the IC50 in the experiment with Plasmodium yoelii [1] turned out to be 13.3 µg/mL (≈ 28.4 µM); with Plasmodium falciparum (setting [4]), 0.0159 µg/mL (≈ 0.0338 µM). Besides, the “Ratio CC50/IC50” value in experiment [3] was determined as 1062.3.

As to `O=C(NCCN1CCOCC1)C(=O)N1CCN(CCNc2ccnc3cc(Cl)ccc23)CC1`, the IC50 turned out to be 14.2 µg/mL (≈ 29.8 µM) with Plasmodium yoelii [1] and 0.262 µg/mL (≈ 0.551 µM) in the experiment with Plasmodium falciparum (setting [4]). Also, in experiment [3], the “Ratio CC50/IC50” value was determined as 183.05.

With `CCN(CC)CCNC(=O)C(=O)NCCCNc1ccnc2cc(Cl)ccc12`, the IC50 in the experiment on Plasmodium yoelii [1] amounted to 7.99 µg/mL (≈ 19.7 µM); in the experiment with Plasmodium falciparum (setting [4]), 0.0156 µg/mL (≈ 0.0384 µM). The “Ratio CC50/IC50” value in experiment [3] was 232.99.

In the case of `CN(C)CCNC(=O)C(=O)N1CCN(CCNc2ccnc3cc(Cl)ccc23)CC1`, the IC50 in the experiment with Plasmodium yoelii [1] was below 20 µg/mL; in the experiment with Plasmodium falciparum (setting [4]) it was 0.0844 µg/mL (≈ 0.195 µM). Also, the “Ratio CC50/IC50” value in experiment [3] is recorded as 65.

`Clc1ccc2c(NCCCNc3nc(NCCN4CCOCC4)nc(N4CCOCC4)n3)ccnc2c1`: the figures for the IC50 in the experiment on Plasmodium yoelii [1] and in the experiment on Plasmodium falciparum (setting [4]) were 8.72 µg/mL (≈ 16.5 µM) and 0.0179 µg/mL (≈ 0.0338 µM), respectively. Further, the “Ratio CC50/IC50” value in experiment [3] was found to be 1017.32.
